Most compounds without a hit are left out; they make up all but 1.6% or so of the library.
PKA-R2B activ: activators of PKA-R2B holoenzyme, primary screen, biochemical, fluorescence polarization, Cy5-IP20, human. cAMP-dependent protein kinase catalytic subunit beta (Homo sapiens) + cAMP-dependent …. PKA-R2B holoenzyme dissociation; R2B truncated from residue 108, S112A mutant; 0% DMSO only, 100% 113 µM cGMP. activation, % at 11.4 µM. 340,000 compounds, 0.079% hits. AID 504700, 2011;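 active means activation above a cutoff set at the mean over all compounds plus 3 SD, cut at about 18% in these data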;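 further: higher means more holoenzyme dissociation and a rise in polarization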
PfG6PD inh: PfG6PD enzyme inhibitors, primary screen, biochemical, fluorescence intensity, uHTS. glucose-6-phosphate dehydrogenase-6-phosphogluconolactonase (Plasmodium falciparum 3D7). PfGluPho enzyme, NADPH resazurin-diaphorase fluorescence. inhibition, % at 20 µM. 350,000 compounds, 0.78% hits. AID 504690, 2011;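 active means inhibition reaching at least a set limit at 20 µM in the primary screen, cut at about 59% in these data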;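 further: 0% = DMSO wells with substrate and 100% = DMSO wells lacking glucose-6-phosphate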
PKA-R1A activ: activators of PKA-R1A holoenzyme, primary screen, biochemical, fluorescence polarization, Cy5-IP20, bovine R1A, mouse PKAc; activation, % at 11.4 µM; 340,000 compounds, 0.083% hits; PKA-R1A dissociation; scaled: DMSO 0%, 113 µM cGMP 100%; AID 504707, 2011; cAMP-dependent protein kinase type I-alpha regulatory subunit (Bos taurus) + …;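 active means percent activation above the mean of all tested compounds plus 3 SD, cut at about 19% in these data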;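 further: higher means more PKAc released from R1A so a rise in polarization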
T cell modulator: modulators of CD8 T cell-vesicle binding, primary screen, mouse 2C CD8+ T cells, flow cytometry. response (vesicle binding), % at 7 µM. AID 2052, 2009. 2C CD8+ T cell-vesicle binding; hits give low values. 330,000 compounds, 0.068% hits;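 active means response, share of CD8 T cells binding vesicles, and their 90th percentile fluorescence all below set limits, cut at about 80% in these data, passing the limit was not always enough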;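 further: values below 100% mean blocked vesicle binding to the CD8+ T cells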
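Material: 2C TCR transgenic mouse naive CD8+ T cells, MACS-purified. Also added: QL9-charged Drosophila Ld/ICAM-1/B7-1 vesicles. Timing: binding 1.5 h at 37 °C. Measured by: high-throughput flow cytometry with anti-B7-1 and anti-CD8 staining. Read-out: percent CD8+ FL2 mean versus row control. Controls: Unloaded micro-vesicles (low), QL9 vesicles with 0.7% DMSO (high).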
HKDC1 inhibitor: HKDC1 hexokinase inhibitors, primary screen, biochemical, fluorescence, uHTS. Q2TB90. recombinant HKDC1, G6PDH/diaphorase resazurin coupled fluorescence. inhibition, % at 20 µM. 340,000 compounds, 0.16% hits. AID 493160, 2011;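 active means inhibition above about 35% when tested at 20 µM, limit read from the data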;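 further: plate controls were DMSO wells with enzyme for no effect and DMSO wells lacking enzyme for full effect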
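Test system: recombinant HKDC1 (HK5) hexokinase enzyme, produced in-house; Amount: enzyme 5 µg/mL final; Buffer or medium: Tris pH 8.0 buffer with MgCl2, Tween-20, BSA, BME; Reagent: glucose and ATP substrates; Doses: 20 µM test compound, 1% DMSO; Incubation: 90 min reaction incubation at room temperature, dark; Detection: resorufin fluorescence at 613 nm.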
ATG4B inh: ATG4B protease inhibitors, primary screen, biochemical, fluorescence, uHTS; 340,000 compounds, 0.51% hits; ATG4B cleavage of LC3-PLA2, NBD-HPC fluorescence, 1 h; Cysteine protease ATG4B (Homo sapiens), Q9Y4P1; AID 504462, 2011; inhibition, % at 8.33 µM; in the data active means inhibition above about 40%
Target sequence (Q9Y4P1 whole entry, looked up): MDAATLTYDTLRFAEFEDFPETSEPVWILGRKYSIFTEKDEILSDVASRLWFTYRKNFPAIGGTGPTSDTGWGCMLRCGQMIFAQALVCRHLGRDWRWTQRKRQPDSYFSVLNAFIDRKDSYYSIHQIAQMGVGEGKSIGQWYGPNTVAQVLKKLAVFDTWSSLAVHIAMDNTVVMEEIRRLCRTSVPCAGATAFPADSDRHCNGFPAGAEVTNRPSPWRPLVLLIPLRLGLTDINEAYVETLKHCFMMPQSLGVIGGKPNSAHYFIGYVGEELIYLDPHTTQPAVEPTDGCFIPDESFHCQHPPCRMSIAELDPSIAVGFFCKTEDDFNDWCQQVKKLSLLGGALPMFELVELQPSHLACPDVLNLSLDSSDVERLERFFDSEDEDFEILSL
PfG6PD confirm: PfG6PD inhibitors, hit retest, confirmation, biochemical, fluorescence intensity, single concentration; recombinant PfGluPho, NADPH-diaphorase-resazurin fluorescence; AID 504753, 2011; inhibition, % at 20 µM; shares compounds with PfG6PD inh; 2,400 compounds, 34% hits;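 active means inhibition of at least 50% at 20 µM in any single replicate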;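 further: 0% = DMSO with substrate and 100% = DMSO lacking glucose-6-phosphate substrate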
Diaph ctr 10uM: diaphorase inhibitors and chemical oxidizers, confirmation, counter-screen for P. falciparum G6PD inhibitor project, biochemical, fluorescence intensity, 10 µM NADPH; shares compounds with PfG6PD inh; diaphorase-coupled resazurin reduction, NADPH 10 uM; inhibition, % at 20 µM; 820 compounds, 39% hits; AID 504862, 2011;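 active means average inhibition reaching 50% or more with the compound at 20 µM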;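 further: resorufin red fluorescence formed as diaphorase reduces resazurin using NADPH; 0% = DMSO with enzyme and 100% = DMSO without enzyme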
Diaph ctr 30uM: diaphorase inhibitors and chemical oxidizers, confirmation, counter-screen for P. falciparum G6PD inhibitor project, biochemical, fluorescence intensity, 30 µM NADPH; shares compounds with PfG6PD inh; Diaphorase/resazurin coupled assay, resorufin fluorescence; inhibition, % at 20 µM; 820 compounds, 29% hits;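 active means inhibition averaging 50% or more, tested at 20 µM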;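 further: 0% = DMSO with enzyme and 100% = DMSO wells lacking diaphorase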
Numbers without * were called inactive; i = inactive; x = not tested or not shown.

SMILES	PKA-R2B activ	PfG6PD inh	PKA-R1A activ	T cell modulator	HKDC1 inhibitor	ATG4B inh	PfG6PD confirm	others
O=C(CN1CCN(c2ccc(O)cc2)CC1)Nc1ccc2c(c1)OCCCO2	-6	79*	4	190	1	-7	27
Cc1ccc(NC(=O)c2ncn(CCCNCC3CCCO3)n2)cc1C (stereo not drawn)	6	-9	6	x	-3	1	x
O=C1Nc2cc(C(=O)NCCN3CCCCCC3)ccc2S/C1=C/c1ccccc1F	3	99*	-4	x	x	x	45
Cc1cc(=O)c(C(=O)O)nn1-c1cccc(C(F)(F)F)c1	-6	-2	0	318	-3	-2	x
CC(C(=O)NCC(=O)Nc1ccc(F)c(F)c1F)N1CCN(c2ccc(O)cc2)CC1 (stereo not drawn)	-5	70*	3	287	10	-1	43
CC1(C)Nc2ccc(O)cc2-c2c1ssc2=S	-7	72*	-4	560	12	-9	55*	Diaph ctr 10uM=0;Diaph ctr 30uM=10
O=C1OC(c2ccc(O)cc2)(c2ccccc2O)c2ccccc21 (stereo not drawn)	2	-33	-2	x	0	-2	x
CN(Cc1ccccc1)C(=O)c1[nH]cnc1C(=O)Nc1cccc(Cl)c1	-11	3	-10	256	-1	-8	x
O=C(NCc1cccnc1)Nc1ccccc1C(F)(F)F	9	-12	-5	736	2	3	x
CCSS(=O)(=O)c1cccc2cccnc12	x	80*	x	226	2	-2	2
COc1ccc(OC)c(S(=O)(=O)N2CCN(C(=O)CCc3ccccc3)CC2)c1	2	-4	-2	180	-3	4	x
COC(=O)COc1ccc(-c2ccccc2)cc1C=O	-8	-10	7	148	2	30	x
Clc1ccc2nc(-c3ccc4c(c3)OCO4)cn2c1	0	73*	1	266	-5	1	50*	Diaph ctr 10uM=17;Diaph ctr 30uM=19
CC(C)(C)N1C(=O)c2ccccc2NC(=O)N1Cc1ccccc1	-14	24	-14	187	0	-4	x
CNC(=S)NNc1nc(N2CCOCC2)nc(N2CCOCC2)n1	-6	9	-6	191	-10	1	x
N#Cc1cn(CCOc2ccc(F)cc2)c2ccccc12	-8	84*	-10	211	2	2	34
CCCCCCOC(=O)C[N+](C)(C)CCOC1CC2CCC1(C)C2(C)C (stereo not drawn)	-4	-2	-4	448	-2	10	x
COc1ccc(CCNCCC(c2ccccc2)c2ccccc2)cc1OC	-3	-6	1	x	x	x	x
O=C(Nc1ncc([N+](=O)[O-])s1)c1ccc2c(c1)OCO2	5	126*	3	461	1	-7	87*	Diaph ctr 10uM=83*;Diaph ctr 30uM=78*
Cc1nc2cc(C)c(C)cc2s1	-6	-12	-13	353	15	8	x
O=C(Nc1cc(S(=O)(=O)N2CCOCC2)ccc1N1CCCC1)c1ccc(Cl)cc1	-2	60*	-16	x	-6	-3	45
CCCOc1ccc(N)cc1N	-18	115*	-12	256	26	-4	70*	Diaph ctr 10uM=52*;Diaph ctr 30uM=51*
Cc1ccc(NC(=O)c2ccc(-n3cccn3)c([N+](=O)[O-])c2)cc1C	-5	77*	5	558	-2	-8	16
Cc1ccc(NC2=C(NC(=O)c3ccccc3)C(=O)c3ccccc3C2=O)cc1Cl	-6	86*	1	410	27	-4	63*	Diaph ctr 10uM=31;Diaph ctr 30uM=18
O=C1C=C(O)c2[nH]c(=O)ccc2C1=O	-1	69*	-1	x	22	8	30
SMILES	PKA-R2B activ	PfG6PD inh	PKA-R1A activ	T cell modulator	HKDC1 inhibitor	ATG4B inh	PfG6PD confirm	others
NC(=O)c1cc(C(=O)c2ccc(Cl)cc2)c[nH]1	-1	-12	-3	144	-2	2	x
O=C(Nc1cccc(Cl)c1)c1ccc(-n2cncn2)c([N+](=O)[O-])c1	8	61*	8	390	-2	-4	32
COc1ccc(-c2n[nH]c(=S)nc2-c2ccc(OC)cc2)cc1	5	30	6	18	3	-5	x
CC(=O)c1c(C)[nH]c(C(=O)OCC(=O)Nc2nnc(-c3ccccc3)o2)c1C	-16	-8	3	250	6	-7	x
O=c1ccc2ccc(OCCOc3cccc(Cl)c3)cc2o1	-10	5	-20	402	2	-4	x
CN(C)CCC1(C2=CCCC2)CC/C(=C/c2ccc(Cl)cc2)C1=O (stereo not drawn)	-11	-4	5	x	16	3	x
O=[N+]([O-])c1ccc2nc(/C=C/c3ccc(Cl)cc3)[nH]c2c1	-12	62*	8	i	-3	-21	18
O=Nc1c(O)[nH]c2ccc(F)cc12	-1	-13	-2	322	-4	5	x
COC(=O)C1CCN(C(=O)CSc2nnc(-c3ccccc3)o2)CC1	1	-12	-3	724	-6	-5	x
CCOc1cccc(-c2c(C(=O)N/N=C/c3cccs3)nnn2-c2nonc2N)c1	-4	42	-12	519	2	-2	x
C=CCSc1nnc(NC(=O)C23CC4CC(CC(NC(C)=O)(C4)C2)C3)s1	-4	18	-5	270	1	-3	x
COc1ccccc1CNC(=O)c1cccnc1	-4	-12	-9	198	1	-2	x
CCOC(=O)c1c(C)[nH]c(C)c1C(=O)COC(=O)/C=C/c1ccco1	-7	82*	-2	197	9	-2	67*	Diaph ctr 10uM=74*;Diaph ctr 30uM=57*

Bioassay records as filed in PubChem.
